Bioassay records: PubChem BioAssay, Sanford-Burnham Center for Chemical Genomics
SENP8 block-1 = human SENP8 protease inhibitors, primary screen, biochemical, fluorescence, Nedd8 protein substrate, uHTS; recombinant SENP8; inhibition, % at 20 µM; 360,000 compounds, 0.64% hits; Sentrin-specific protease 8 (Homo sapiens), Q96LD8; AID 602440, 2012; in the data active means inhibition mostly above about 40%, no sharp cut-off; inactive means mostly below about 27%
Target sequence (Q96LD8 whole entry, looked up): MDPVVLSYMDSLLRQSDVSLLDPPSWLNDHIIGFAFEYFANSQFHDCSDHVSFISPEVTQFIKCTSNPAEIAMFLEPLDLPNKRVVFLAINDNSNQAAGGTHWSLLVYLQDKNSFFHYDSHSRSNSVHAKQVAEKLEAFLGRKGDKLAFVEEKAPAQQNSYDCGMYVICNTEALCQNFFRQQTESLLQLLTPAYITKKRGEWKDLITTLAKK
NRP1-CendR mod = modulators of CendR peptide binding to NRP-1, primary screen, biochemical, fluorescence polarization, uHTS | Neuropilin-1 (Homo sapiens), O14786 | FAM-RPARPAR peptide binding to NRP-1 | inhibition, % at 25 µM | 360,000 compounds, 0.85% hits | AID 602438, 2012;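 active means inhibition or corrected inhibition above about 18%, plus a signal ratio from 0.5 to 1.5, limit read from the data, passing the limit was not always enough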
SENP7 block = SENP7 protease inhibitors, primary screen, biochemical, luminescence, uHTS; recombinant SENP7, Z-RLRGG-aminoluciferin luminescence, 40 min; AID 434973, 2010; 330,000 compounds, 1.5% hits; Sentrin-specific protease 7 (Homo sapiens), Q9BQF6; inhibition, % at 5 µM;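 active means inhibition above about 50% at the single test dose, limit read from the data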
SENP6 inh = SENP6 protease inhibitors, primary screen, biochemical, luminescence, uHTS | Sentrin-specific protease 6 (Homo sapiens), Q9GZR1 | Recombinant SENP6 catalytic domain, aminoluciferin luminescence | inhibition, % at 10 µM | 330,000 compounds, 1.8% hits;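 active means inhibition above about 50% at the single tested dose, limit read from the data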
Target sequence (Q9GZR1 628-1112 limits assumed): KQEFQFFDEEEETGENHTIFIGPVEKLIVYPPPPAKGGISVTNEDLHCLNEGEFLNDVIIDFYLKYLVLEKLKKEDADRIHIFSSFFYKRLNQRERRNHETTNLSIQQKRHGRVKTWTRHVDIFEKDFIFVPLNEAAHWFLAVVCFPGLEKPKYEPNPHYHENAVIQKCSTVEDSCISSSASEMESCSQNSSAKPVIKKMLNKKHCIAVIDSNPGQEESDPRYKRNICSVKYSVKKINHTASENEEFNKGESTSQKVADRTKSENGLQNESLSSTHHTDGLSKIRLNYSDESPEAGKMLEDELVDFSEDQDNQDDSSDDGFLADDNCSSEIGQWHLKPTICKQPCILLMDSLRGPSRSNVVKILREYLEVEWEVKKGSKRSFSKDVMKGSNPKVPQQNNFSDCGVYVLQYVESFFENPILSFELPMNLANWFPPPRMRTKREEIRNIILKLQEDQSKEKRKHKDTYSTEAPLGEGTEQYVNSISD
SENP1 FRET inh = human SENP1 catalytic domain inhibitors, primary screen, biochemical, FRET, uHTS | recombinant SENP1 catalytic domain, CyPet-SUMO1-YPet FRET cleavage | inhibition, % at 10 µM | 360,000 compounds, 0.21% hits | AID 624204, 2012;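 active means inhibition at least 30% at 10 µM, raw YFP signal under a set limit, fluorescence ratio 0.5 to 1.5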
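Material – human SENP1 catalytic domain · Input – SENP1 enzyme, 20 pM final · Compound dosing – single concentration of 10 µM compound, 0.5% DMSO final · Timing – enzyme reaction for 50 min at room temperature, dark · Measured by – FRET fluorescence in CFP and YFP emission channels · Control set – no-enzyme wells low, DMSO-plus-enzyme wells high control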
SENP8 block-2 = SENP8 protease inhibitors, primary screen, biochemical, luminescence; Sentrin-specific protease 8 (Homo sapiens), Q96LD8; purified SENP8, Z-RLRGG-aminoluciferin cleavage; inhibition, % at 10 µM; 330,000 compounds, 1.2% hits; in the data active means inhibition above about 50%
SENP8 conf = SENP8 protease inhibitors, retest, confirmation, biochemical, luminescence, single concentration; shares compounds with SENP7 block; Recombinant SENP8, Z-RLRGG-aminoluciferin luminescence, 60 min; inhibition, % at 12.5 µM; 6,200 compounds, 40% hits; AID 488912, 2010;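 active means mean inhibition across replicates above about 50%, limit read from the data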
SENP6 conf = SENP6 protease inhibitors, confirmation, biochemical, luminescence, single concentration. shares compounds with SENP7 block. recombinant SENP6, Z-RLRGG-aminoluciferin luminescence. inhibition, % at 12.5 µM. 6,200 compounds, 58% hits
SENP7 conf = SENP7 protease inhibitors, retest, confirmation, biochemical, luminescence, single concentration. shares compounds with SENP7 block. recombinant SENP7, Z-RLRGG-aminoluciferin luminescence, 40 min. inhibition, % at 12.5 µM. 6,200 compounds, 69% hits. AID 488917, 2010
Casp3 select = caspase-3 protease inhibitors, confirmation, selectivity assay for SENP inhibitor project, biochemical, single concentration; purified caspase-3, Z-DEVD-aminoluciferin luminescence, 60 min; shares compounds with SENP7 block; inhibition, % at 12.5 µM; 6,200 compounds, 60% hits;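 active means mean inhibition above about 50%, limit read from the data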
SENP luc ctr = luminescence interference (SENP counter-screen); shares compounds with SENP7 block; Pre-incubated SENP8/Z-RLRGG-aminoluciferin, luciferase luminescence interference; inhibition, % at 12.5 µM; 6,200 compounds, 39% hits; AID 488919;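 active means mean inhibition above about 50% when retested at one dose, limit read from the data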
Large screens that a line does not name were inactive (follow-up assays come after a bar, where shown). Shown are actives, neighbours in structure and some others; about 3.3% of the full set was active somewhere.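 How the source made its calls, unless noted: active means mean inhibition above about 50% in the one-dose retest (limit read from the data); inactive means the rest.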

CC(=O)N1CCC(C(=O)N2c3ccccc3N=C(c3ccc(C(F)(F)F)cc3)C2C(=O)NC(C)C)CC1 (configuration not stated)	none (no result: SENP7 block, SENP6 inh, SENP8 block-2)
Cc1cc(C)n(-c2ccc(C(=O)Nc3sccc3C(N)=O)cc2)n1	SENP7 block 63, SENP6 inh 75 | SENP8 conf 64 | SENP6 conf 64 | SENP7 conf 82 | Casp3 select 58 | SENP luc ctr inactive
CNc1ncnc2c1ncn2[C@H]1CN(CCN2CCOCC2)C[C@@H](CO)O1	none (no result: SENP7 block, SENP6 inh, SENP8 block-2)
Cc1ccc(-c2noc(-c3ccccc3Br)n2)cc1	SENP7 block 90, SENP6 inh 76, SENP8 block-2 80 | SENP8 conf 64 | SENP6 conf 64 | SENP7 conf 85 | Casp3 select 70 | SENP luc ctr 65
O=C(c1cc(-c2ccc3c(c2)OCO3)on1)N1CCCCC1	SENP7 block 72, SENP6 inh 78, SENP8 block-2 66 | SENP8 conf inactive | SENP6 conf 74 | SENP7 conf 93 | Casp3 select 68 | SENP luc ctr inactive
C/C(=N\NS(=O)(=O)c1ccc(C(C)(C)C)cc1)c1ccccc1	none
CC1CCN(C(=O)CN2C(=O)NC3(CCC(C)CC3)C2=O)CC1 (configuration not stated)	none
COc1ccc(C(=O)Nc2ccccc2C(=O)O)cc1Cl	SENP7 block 91.6, SENP6 inh 96.9, SENP8 block-2 94.3 | SENP8 conf 96.4 | SENP6 conf 96.9 | SENP7 conf 100.6 | Casp3 select 95.4 | SENP luc ctr 95.6
CC1=NN(C(N)=S)C(=O)C1N=Nc1ccc(C)c(Br)c1 (configuration not stated)	SENP7 block 77.6, SENP6 inh 95.5, SENP8 block-2 92.9 | SENP8 conf 61.8 | SENP6 conf 53.2 | SENP7 conf inactive | Casp3 select 68.2 | SENP luc ctr inactive
Cc1cc(C(=O)N/N=C/C(Cl)=C/c2ccccc2)c(C)o1	SENP7 block 53 | SENP8 conf inactive | SENP6 conf inactive | SENP7 conf 75 | Casp3 select inactive | SENP luc ctr inactive
O=C(Nc1ccc2c(c1)CCC2)c1cccc(OC(F)F)c1	SENP7 block 75, SENP6 inh 79, SENP8 block-2 68 | SENP8 conf 61 | SENP6 conf 68 | SENP7 conf 91 | Casp3 select 55 | SENP luc ctr 69
CN=c1scc(C)n1/N=C/c1ccc(O)cc1O	SENP7 block 78, SENP6 inh 78, SENP8 block-2 76 | SENP8 conf 90 | SENP6 conf 88 | SENP7 conf 99 | Casp3 select 88 | SENP luc ctr 86
CNc1cc(-c2ccc(O)cc2C)ncn1	none (no result: SENP7 block, SENP6 inh, SENP8 block-2)
CCCCC1CC2=C(C(=O)OC(C)(C)O2)C(c2ccc3ccccc3c2)O1 (configuration not stated)	none (no result: SENP7 block, SENP6 inh, SENP8 block-2)
CC1(C(=O)O)CCCN1C(=O)c1cccc(C(F)(F)F)c1 (configuration not stated)	none (no result: SENP7 block, SENP6 inh, SENP8 block-2)
CCc1ccc(OCc2ccc(C(=O)OC)o2)cc1	none
CC(=O)Nc1ccc(-c2nnn(CC(=O)c3ccccc3)n2)cc1Cl	none
CCOC(Cn1cc([N+](=O)[O-])c(=O)[nH]c1=O)OCC	none (no result: SENP7 block, SENP6 inh, SENP8 block-2)
O=Nc1[nH]c(=O)c(/C=C(\O)c2ccccc2)nc1NO	SENP7 block 58, SENP6 inh 56 | SENP8 conf 68 | SENP6 conf 64 | SENP7 conf 86 | Casp3 select 93 | SENP luc ctr 70
O=C(CNC(=O)c1ccccc1F)c1ccccc1	SENP7 block 51, SENP6 inh 54 | SENP8 conf inactive | SENP6 conf inactive | SENP7 conf 81 | Casp3 select 79 | SENP luc ctr 53
CN(C)c1ccc(CN2CCC(C(=O)NC(c3ccc(Cl)cc3)c3cnccn3)CC2)cc1 (configuration not stated)	none (no result: SENP7 block, SENP6 inh, SENP8 block-2)
Cc1ccccc1C(=O)NCCN1CCOCC1	none
CCN(CC)C(=O)C1=C(C)N(CCCN2CCCC2=O)C(=O)C(CC(=O)NCCN2CCOCC2)C1 (configuration not stated)	none (no result: SENP7 block, SENP6 inh, SENP8 block-2)
O=C(N/N=C\c1ccc(Sc2ccccn2)o1)c1cccc(F)c1	none
Cc1ccc(C(=O)O/N=C(\N)c2ccccc2)c(Cl)c1	SENP7 block 99, SENP6 inh 99, SENP8 block-2 97 | SENP8 conf inactive | SENP6 conf inactive | SENP7 conf inactive | Casp3 select inactive | SENP luc ctr inactive
Cc1ccc2c(c1)COc1c3ccc(C(=O)O)cc3nn1-2	SENP7 block 100, SENP6 inh 95, SENP8 block-2 95 | SENP8 conf 96 | SENP6 conf 96 | SENP7 conf 101 | Casp3 select 97 | SENP luc ctr 95
COc1ccc2nc(-c3ccccc3)[nH]c2c1	SENP7 block 94.8, SENP6 inh 95.1, SENP8 block-2 83.1 | SENP8 conf inactive | SENP6 conf 90.3 | SENP7 conf 99.2 | Casp3 select 94.1 | SENP luc ctr 89.1
N/C(=N\OC(=O)c1cc([N+](=O)[O-])ccc1Cl)c1ccccn1	none
Nc1ccc(-c2nc3ccccc3s2)cn1	SENP7 block 69, SENP6 inh 79, SENP8 block-2 66 | SENP8 conf 75 | SENP6 conf 73 | SENP7 conf 91 | Casp3 select 78 | SENP luc ctr inactive
COc1cccc(NC(=O)c2ccc(OC(F)(F)F)cc2)c1	SENP7 block 94.1, SENP6 inh 87.9, SENP8 block-2 85.2 | SENP8 conf 66.2 | SENP6 conf 79.3 | SENP7 conf 98.0 | Casp3 select 86.9 | SENP luc ctr inactive
O=C(Nc1sc2c(c1C(=O)O)CCC2)c1ccccc1	SENP7 block 92, SENP6 inh 88, SENP8 block-2 94 | SENP8 conf inactive | SENP6 conf 99 | SENP7 conf 103 | Casp3 select 97 | SENP luc ctr 85
